≈ marks a conversion by molar mass, not a printed value.
Legend:
Staphylococcus aureus [1] = test: Antibacterial activity against Staphylococcus aureus ATCC 29213 assessed as complete reduction in bacterial cell growth by CLSI protocol based broth liquid microdilution method; assay type: functional
Procedure, shortened: (§1)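 Broth liquid microdilution per CLSI guidelines; isolates identified on an automated MicroScan system before testing. MIC taken as lowest concentration giving total inhibition of bacterial growth, reported in μg/mL. S. aureus ATCC29213 run as the control strain.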

Staphylococcus aureus [2] = test: Antibacterial activity against methicillin-resistant Staphylococcus aureus assessed as complete reduction in bacterial cell growth by CLSI protocol based broth liquid microdilution method; assay type: functional; procedure, shortened: as §1
Staphylococcus aureus [3] = test: Antibacterial activity against methicillin-sensitive Staphylococcus aureus assessed as complete reduction in bacterial cell growth by CLSI protocol based broth liquid microdilution method; assay type: functional; procedure, shortened: as §1
Enterococcus faecalis [4] = test: Antibacterial activity against linezolid-resistant Enterococcus faecalis assessed as complete reduction in bacterial cell growth by CLSI protocol based broth liquid microdilution method; assay type: functional; procedure, shortened: as §1
Enterococcus faecium [5] = test: Antibacterial activity against vancomycin-resistant Enterococcus faecium assessed as complete reduction in bacterial cell growth by CLSI protocol based broth liquid microdilution method; assay type: functional; procedure, shortened: as §1
Staphylococcus aureus [6] = test: Antibacterial activity against clinical isolates of methicillin-resistant Staphylococcus aureus assessed as complete reduction in bacterial cell growth by CLSI protocol based broth liquid microdilution method; assay type: functional; procedure, shortened: as §1
Staphylococcus aureus [7] = test: Antibacterial activity against clinical isolates of methicillin-sensitive Staphylococcus aureus assessed as reduction in bacterial cell growth by CLSI protocol based broth microdilution method; assay type: functional; procedure, shortened: as §1
Enterococcus faecalis [8] = test: Antibacterial activity against clinical isolates of linezolid-resistant Enterococcus faecalis assessed as complete reduction in bacterial cell growth by CLSI protocol based broth liquid microdilution method; assay type: functional; procedure, shortened: as §1
Enterococcus faecium [9] = test: Antibacterial activity against clinical isolates of vancomycin-resistant Enterococcus faecium assessed as complete reduction in bacterial cell growth by CLSI protocol based broth liquid microdilution method; assay type: functional; procedure, shortened: as §1
[10] = Stability in simulated gastric acid assessed as compound remaining at pH 1.2 incubated for 0.5 hrs; assay type: ADME; settings: read-out: Stability
[11] = Stability in simulated gastric acid assessed as compound remaining at pH 1.2 incubated for 1 hr; assay type: ADME; settings: read-out: Stability
[12] = Stability in simulated gastric acid assessed as compound remaining at pH 1.2 incubated for 1.5 hrs; assay type: ADME; settings: read-out: Stability
[13] = Stability in simulated gastric acid assessed as compound remaining at pH 1.2 incubated for 2 hrs; assay type: ADME; settings: read-out: Stability
[14] = Solubility of compound in water by UV spectrophotometric analysis; assay type: physicochemical
HepG2 = test: Cytotoxicity against human HepG2 cells assessed as reduction in cell viability incubated for 48 hrs by MTT assay; assay type: cell-based; settings: HepG2, 48 h
Procedure, shortened: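 HepG2 cells were grown in RPMI1640 with 10% FBS and plated at about 4×10^4 cells/well in MEM. After 24 h at 37 °C in 5% CO2, compounds were added at the indicated final concentrations for 48 h. MTT was added (0.5 mg/mL final) for 4 h at 37 °C and the formazan dissolved in DMSO. Absorbance was read at 492 nm (630 nm reference). Each compound was tested three times; IC50 given as mean ± SD.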

[15] = Stability in human liver microsomes assessed as half life at 1.5 uM preincubated for 5 mins with NADPH and measured after 45 mins by LC/MS analysis; assay type: ADME, Microsome
Procedure, shortened: (§2)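 Compound solution at 1.5 µM with 0.75 mg/mL microsomes (before NADPH addition) was preincubated 5 min at 37 °C. Reactions were started with NADPH (6 mM stock). Samples were quenched with acetonitrile containing internal standard at 0, 5, 15, 30 and 45 min, then centrifuged, and the supernatant was diluted with water for LC/MS. Runs were in duplicate. T1/2 = ln2/k from the log-linear slope, and CLint was derived from T1/2.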

[16] = Stability in human liver microsomes assessed as intrinsic clearance at 1.5 uM preincubated for 5 mins with NADPH and measured after 45 mins by LC/MS analysis; assay type: ADME, Microsome; settings: read-out: CLH; procedure, shortened: as §2
[17] = Stability in human liver microsomes assessed as compound remaining at 1.5 uM preincubated for 5 mins with NADPH and measured after 45 mins by LC/MS analysis; assay type: ADME, Microsome; procedure, shortened: as §2
MAO-A = molecular target: T1, MAO-A (Homo sapiens, UniProt P21397); test: Inhibition of recombinant human MAO-A (active motif 31502) at 30 uM using luciferin as substrate incubated for 15 mins followed by substrate addition and measured after 60 mins by luminescence based method relative to control; settings: probe luciferin
T1 sequence (P21397 whole entry): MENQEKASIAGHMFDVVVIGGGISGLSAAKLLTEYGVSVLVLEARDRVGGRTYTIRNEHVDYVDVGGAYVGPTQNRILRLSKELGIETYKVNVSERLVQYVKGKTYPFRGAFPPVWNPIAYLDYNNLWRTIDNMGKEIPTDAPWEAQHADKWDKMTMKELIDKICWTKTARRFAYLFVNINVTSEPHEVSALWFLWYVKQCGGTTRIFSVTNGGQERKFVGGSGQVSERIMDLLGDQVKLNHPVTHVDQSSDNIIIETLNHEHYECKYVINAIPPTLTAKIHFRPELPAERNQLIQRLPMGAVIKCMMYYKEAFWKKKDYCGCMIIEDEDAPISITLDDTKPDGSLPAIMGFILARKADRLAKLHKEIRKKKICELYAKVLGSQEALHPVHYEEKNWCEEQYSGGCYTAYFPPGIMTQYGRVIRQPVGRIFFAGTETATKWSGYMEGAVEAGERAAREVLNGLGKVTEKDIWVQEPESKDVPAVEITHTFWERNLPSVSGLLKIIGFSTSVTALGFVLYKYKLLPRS
Procedure, shortened: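 Recombinant human MAO-A was measured with the MAO-Glo kit, modified. Compounds were in DMSO (1% DMSO final) and preincubated with enzyme 15 min at room temperature. Luciferin-derivative substrate was then added and the reaction run 60 min at room temperature. Luciferase detection reagent was added for 20 min and luminescence read. Buffer without enzyme served as the 100% inhibition control; DMSO alone as the no-inhibition control. Percent inhibition = (Max − signal)/(Max − Min)×100.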

Staphylococcus aureus [18] = test: Potency index, ratio of rade-zolid MIC to compound MIC for antibacterial activity against Staphylococcus aureus ATCC 29213 by CLSI protocol based broth liquid microdilution method; assay type: functional
Staphylococcus aureus [19] = test: Potency index, ratio of rade-zolid MIC to compound MIC for antibacterial activity against methicillin-sensitive Staphylococcus aureus by CLSI protocol based broth liquid microdilution method; assay type: functional
Enterococcus faecalis [20] = test: Potency index, ratio of rade-zolid MIC to compound MIC for antibacterial activity against linezolid-resistant Enterococcus faecalis by CLSI protocol based broth liquid microdilution method; assay type: functional
Enterococcus faecium [21] = test: Potency index, ratio of rade-zolid MIC to compound MIC for antibacterial activity against vancomycin-resistant Enterococcus faecium by CLSI protocol based broth liquid microdilution method; assay type: functional

Structure (SMILES)	MIC (Staphylococcus aureus [1])	MIC (Staphylococcus aureus [2])	MIC (Staphylococcus aureus [3])	MIC (Enterococcus faecalis [4])	MIC (Enterococcus faecium [5])	MIC (Staphylococcus aureus [6])	MIC (Staphylococcus aureus [7])	MIC (Enterococcus faecalis [8])	MIC (Enterococcus faecium [9])	remaining at 0.5 h [10]	remaining at 1 h [11]	remaining at 1.5 h [12]	remaining at 2 h [13]	solubility [14]	IC50 (HepG2)	CLint scaled at 1.5 µM [16]	inhibition at 1 h, 30 µM (MAO-A)	Ratio (Staphylococcus aureus [18])	Ratio (Staphylococcus aureus [19])	Ratio (Enterococcus faecalis [20])	other results
CC(=O)NC[C@H]1CN(c2ccc(-c3ccc(/C=N/N4CCN(C)CC4)nc3)c(F)c2)C(=O)O1	0.125 µg/mL (≈ 0.275 µM)	0.125 µg/mL (≈ 0.275 µM)	0.125 µg/mL (≈ 0.275 µM)	0.25 µg/mL (≈ 0.55 µM)	0.25 µg/mL (≈ 0.55 µM)	2 µg/mL (≈ 4.4 µM)	2 µg/mL (≈ 4.4 µM)	0.25 to 0.5 µg/mL (≈ 0.55 to 1.1 µM)	0.25 to 0.5 µg/mL (≈ 0.55 to 1.1 µM)	98.3%	96.8%	96.2%	95.8%	63 µg/mL (≈ 139 µM)	> 25 µM	17.2 mL/min/kg	79%	2 - 4	2 - 4	2 - 4	half-life at 1.5 µM ([15]; liver microsomes): 1.68 h; remaining at 0.75 h, 1.5 µM ([17]; liver microsomes, read-out: Stability): 74.9%; Ratio (Enterococcus faecium [21]): 2 - 4
CC(=O)NC[C@H]1CN(c2ccc(-c3ccc(/C=N/N4CC[S+]([O-])CC4)c(O)c3)c(F)c2)C(=O)O1	0.25 µg/mL (≈ 0.512 µM)	0.125 µg/mL (≈ 0.256 µM)	0.25 µg/mL (≈ 0.512 µM)	0.25 µg/mL (≈ 0.512 µM)	0.25 µg/mL (≈ 0.512 µM)	0.5 to 1 µg/mL (≈ 1.02 to 2.05 µM)	0.5 µg/mL (≈ 1.02 µM)	0.5 µg/mL (≈ 1.02 µM)	0.5 µg/mL (≈ 1.02 µM)	–	–	–	–	–	–	–	88%	–	–	–	–
CC(=O)NC[C@H]1CN(c2ccc(-c3ccc(/C=N/N4CCSCC4)nc3)c(F)c2)C(=O)O1	0.125 µg/mL (≈ 0.273 µM)	0.125 µg/mL (≈ 0.273 µM)	0.25 µg/mL (≈ 0.546 µM)	0.25 µg/mL (≈ 0.546 µM)	0.25 µg/mL (≈ 0.546 µM)	–	0.25 to 0.5 µg/mL (≈ 0.546 to 1.09 µM)	0.5 µg/mL (≈ 1.09 µM)	1 µg/mL (≈ 2.19 µM)	99.4%	99%	98.6%	98%	57 µg/mL (≈ 125 µM)	> 25 µM	90.3 mL/min/kg	75%	2 - 4	2 - 4	2 - 4	t1/2 ([15]; microsomes, 0.75 h, 1.5 µM): 0.3207 h; Stability ([17]; microsomes, 0.75 h, 1.5 µM): 0.62%; Ratio (Enterococcus faecium [21]): 2 - 4
COC(=O)N1CCN(/N=C/c2ccc(-c3ccc(N4C[C@H](CNC(C)=O)OC4=O)cc3F)cc2O)CC1	0.5 µg/mL (≈ 0.974 µM)	0.5 µg/mL (≈ 0.974 µM)	0.5 µg/mL (≈ 0.974 µM)	0.5 µg/mL (≈ 0.974 µM)	0.5 µg/mL (≈ 0.974 µM)	2 µg/mL (≈ 3.89 µM)	2 µg/mL (≈ 3.89 µM)	2 µg/mL (≈ 3.89 µM)	2 µg/mL (≈ 3.89 µM)	–	–	–	–	–	–	–	–	–	–	–	–

Reference: ChEMBL document CHEMBL4312003, “Optimization of biaryloxazolidinone as promising antibacterial agents against antibiotic-susceptible and antibiotic-resistant gram-positive bacteria” (Eur J Med Chem, 2020)
